Here are results for two compounds from ChEMBL document CHEMBL4680120, “Novel anti-Alzheimer phenol-lipoyl hybrids: Synthesis, physico-chemical characterization, and biological evaluation” (Eur J Med Chem, 2020).

Structures are written as SMILES. Activity calls are given as the source filed them. The calls are words filed in the database; no cut-off is given here.

For series [1], the system named is SH-SY5Y. The series can be described thus: Neuroprotective activity against amyloid beta (1 to 42)-induced apoptosis in human SH-SY5Y cells assessed as late apoptotic cells at IC50 measured after 48 hrs by Annexin-V/Propidium iodide staining based flow cytometry (reference value: 33.72%). The series is classed as functional.
For series [2], the system named is Erythrocyte. The series can be described thus: Cytoprotective activity against H2O2-induced oxidative damage in human RBC assessed as restoration of antioxidant activity measured after 72 hrs by TAC assay. Type of series: functional, cell-based.
The subject of series [3] is SH-SY5Y. The series can be described thus: Neuroprotective activity against amyloid beta (1 to 42)-induced toxicity in human SH-SY5Y cells assessed as decrease in APP mRNA expression at IC50 measured after 48 hrs by SYBR green dye based RT-qPCR analysis. The series is classed as functional, cell-based. A digest of the protocol: (§1)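 Differentiated SH-SY5Y cells in 6-well plates treated 48 h with Aβ1-42 (20 μM) with or without hybrid. mRNA of AD-related genes measured by RT-qPCR, normalized to β-actin. Expressed as fold change versus untreated cells. Triplicate experiments.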

The subject of series [4] is SH-SY5Y. The series can be described thus: Neuroprotective activity against amyloid beta (1 to 42)-induced toxicity in human SH-SY5Y cells assessed as increase in cell viability at 1 to 250 mg/l measured after 48 hrs by MTT assay. The settings on record: dose 1-250 mg/L. Type of series: functional, cell-based. A digest of the protocol: (§2)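 SH-SY5Y cells grown in DMEM/F12 with 10% FBS and differentiated with retinoic acid (10 μM), seeded at 1×10^4 per well and cultured 24 h. Cells were given hybrids at 1–250 mg/L with or without Aβ1-42 (20 μM) for 48 h. MTT (5 mg/mL) added for 4 h at 37°C, DMSO solubilization, read at 570/630 nm. LDH read at 450 nm. Five independent experiments.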

The subject of series [5] is SH-SY5Y. The series can be described thus: Neuroprotective activity against amyloid beta (1 to 42)-induced toxicity in human SH-SY5Y cells assessed as decrease in APOE mRNA expression at IC50 measured after 48 hrs by SYBR green dye based RT-qPCR analysis. The series is classed as functional, cell-based. A digest of the protocol:
as §1

Series [6] has as its system SH-SY5Y. The series can be described thus: Neuroprotective activity against amyloid beta (1 to 42)-induced toxicity in human SH-SY5Y cells assessed as decrease in BACE1 mRNA expression at IC50 measured after 48 hrs by SYBR green dye based RT-qPCR analysis. Type of series: functional, cell-based. A digest of the protocol:
as §1

Series [7] deals with SH-SY5Y. The series can be described thus: Neuroprotective activity against amyloid beta (1 to 42)-induced toxicity in human SH-SY5Y cells assessed as decrease in PSENEN mRNA expression at IC50 measured after 48 hrs by SYBR green dye based RT-qPCR analysis. The series is classed as functional, cell-based. A digest of the protocol:
as §1

In series [8] the test system is Erythrocyte. The series can be described thus: Cytoprotective activity against H2O2-induced oxidative damage in human RBC assessed as increase in cell viability measured after 72 hrs by LDH release assay. The series is classed as functional, cell-based. A digest of the protocol:
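Heparinized whole blood cultured with phytohemagglutinin. Cells were co-incubated with 50 or 100 μM hybrid and H2O2 (25 μM). Viability was read by MTT: lymphocytes at 2×10^5 per well, MTT 4 h at 37°C, formazan dissolved in DMSO, absorbance 570 nm. LDH release was measured on 100 μL medium with a commercial kit. Results are relative to untreated control.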

For series [9], the system named is Erythrocyte. The series can be described thus: Antioxidant activity in human RBC assessed as increase in total antioxidant capacity level up to 400 ug/ml measured after 72 hrs relative to control. Type of series: functional. The note with it: dose microg/ml <=400.
For series [10], the system named is Erythrocyte. The series can be described thus: Cytoprotective activity against H2O2-induced oxidative damage in human RBC assessed as recovery of H2O2-induced cell death at 50 to 100 uM measured after 72 hrs by MTT assay relative to control. Type of series: functional. The note with it: dose 50-100 µM.
The nature of series [11]: Stability in simulated gastric fluid at pH 1.2 assessed as relative difference measured after 60 mins in presence of pepsin by HPLC analysis. The series is classed as ADME. The note with it: isolated protein, pH 1.2, 1 h. A digest of the protocol: (§3)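 Incubation in simulated gastric fluid (pH 1.2, pepsin) or simulated intestinal fluid (pH 6.8, pancreatin). Aliquots deproteinized with ice-cold acetonitrile, centrifuged at 4°C and 12000 rpm for 10 min, filtered, analyzed by HPLC. RD% = (Ci − Cf)/Ci × 100. Stable if RD < 5%. Means of three experiments.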

Series [12] has as its system SH-SY5Y. The series can be described thus: Neuroprotective activity against amyloid beta (1 to 42)-induced toxicity in human SH-SY5Y cells assessed as decrease in TNFalpha mRNA expression at IC50 measured after 48 hrs by SYBR green dye based RT-qPCR analysis. The series is classed as functional, cell-based. A digest of the protocol: as §1
Series [13] has as its system SH-SY5Y. The series can be described thus: Neuroprotective activity against amyloid beta (1 to 42)-induced toxicity in human SH-SY5Y cells assessed as increase in PSEN mRNA expression at IC50 measured after 48 hrs by SYBR green dye based RT-qPCR analysis. The series is classed as functional, cell-based. A digest of the protocol: as §1
In series [14] the test system is SH-SY5Y. The series can be described thus: Neuroprotective activity against amyloid beta (1 to 42)-induced toxicity in human SH-SY5Y cells assessed as decrease in […] mRNA expression at IC50 measured after 48 hrs by SYBR green dye based RT-qPCR analysis. Type of series: functional, cell-based. A digest of the protocol:
as §1

Series [15] in a line: Stability in human plasma assessed as observed rate constant by HPLC analysis. Type of series: ADME, cell-free. A digest of the protocol:
(§4)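 Compound stock added to human plasma pre-warmed to 37°C and diluted with 0.02 M phosphate buffer (pH 7.4) to 80% plasma. 100 μL samples taken over time, quenched with 200 μL cold acetonitrile, centrifuged, and supernatant analyzed by HPLC. t½ and kobs are means of three experiments.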

The nature of series [16]: Stability in simulated gastric fluid at pH 1.2 assessed as relative difference measured after 30 mins in presence of pepsin by HPLC analysis. Type of series: ADME. The settings on record: isolated protein, pH 1.2, 0.5 h. A digest of the protocol: as §3
Series [17] relates to SH-SY5Y. The series can be described thus: Neuroprotective activity against amyloid beta (1 to 42)-induced apoptosis in human SH-SY5Y cells assessed as early apoptotic cells at IC50 measured after 48 hrs by Annexin-V/Propidium iodide staining based flow cytometry (reference value: 0.74%). The series is classed as functional.
The test system of series [18] is Erythrocyte. The series can be described thus: Cytoprotective activity against H2O2-induced oxidative damage in human RBC assessed as increase in cell viability measured after 72 hrs by MTT assay. Type of series: functional, cell-based.
Series [19] is described as follows: Half life in human plasma by HPLC analysis. Type of series: ADME, cell-free. A digest of the protocol:
as §4

In series [20] the test system is SH-SY5Y. The series can be described thus: Cytotoxicity against human SH-SY5Y cells assessed as reduction in cell viability at 1 to 250 mg/l measured after 48 hrs by MTT assay. Type of series: cell-based. The note with it: dose 1-250 mg/L. A digest of the protocol: as §2
In series [21] the test system is Erythrocyte. The series can be described thus: Cytoprotective activity against H2O2-induced oxidative damage in human RBC assessed as recovery of H2O2-induced cell death at 50 to 100 uM measured after 72 hrs by LDH release assay relative to control. The series is classed as functional. The note with it: dose 50-100 µM. A digest of the protocol:
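Heparinised human whole blood cultured in phytohemagglutinin-containing chromosome medium and co-incubated with hybrids and H2O2 at 37C for 72 h. LDH released into the culture medium was measured with a commercial kit. Triton X-100 served as positive control, with untreated cultures as reference. Cytoprotection was expressed as viability relative to control.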

Series [22] has as its system SH-SY5Y. The series can be described thus: Neuroprotective activity against amyloid beta (1 to 42)-induced apoptosis in human SH-SY5Y cells assessed as decrease in DNA fragmentation at IC50 measured after 48 hrs by Hoechst 33258 staining based fluorescence microscopic assay. Type of series: functional, cell-based. A digest of the protocol: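 Differentiated SH-SY5Y cells, 4×10^4 per well, exposed 48 h to Aβ1-42 (20 μM) with or without hybrid. Fixed in 4% paraformaldehyde for 30 min, stained with Hoechst 33258 for 15 min. Nuclear chromatin condensation and DNA fragmentation scored by fluorescence microscopy at ×200.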

For series [23], the system named is SH-SY5Y. The series can be described thus: Neuroprotective activity against amyloid beta (1 to 42)-induced toxicity in human SH-SY5Y cells assessed as decrease in BDNF mRNA expression at IC50 measured after 48 hrs by SYBR green dye based RT-qPCR analysis. Type of series: functional, cell-based. A digest of the protocol: as §1

In the case of `COc1cc(/C=C/C(=O)NCCCNC(=O)CCCCC2CCSS2)ccc1O` (stereo unspecified), the Activity with SH-SY5Y [1] was 9.97%; in the series with Erythrocyte [2], “Dose-dependent effect”; in the series on Erythrocyte [8], “Dose-dependent effect”; in the series with Erythrocyte [9] it was 6.7%; in the series with Erythrocyte [10], 0.5%; in the series with SH-SY5Y [17] it was 1.19%. Further, the Activity result in the series with Erythrocyte [18] was “Dose-dependent effect”; in the series with SH-SY5Y [20], “Non-Toxic”; in the series with Erythrocyte [21] it was 0.4%. Moreover, the outcome in the series on SH-SY5Y [3], with SH-SY5Y [4], in the series on SH-SY5Y [5], in the series on SH-SY5Y [6], in the series on SH-SY5Y [7] and in the series with SH-SY5Y [12] was Active. Besides, the outcome in the series with SH-SY5Y [13], in the series on SH-SY5Y [14], in the series with SH-SY5Y [22] and in the series with SH-SY5Y [23] was Active. The “fold change (FC)” value is 1.78% in series [11] and 0.43% in series [16]. In addition, the K in series [15] was 0.01 h⁻¹. This compound also had a half-life in [19] of 72.4 h.
Regarding `O=C(CCCCC1CCSS1)NCCCCCOC(=O)Cc1ccc(O)c(O)c1` (stereo unspecified), the Activity with SH-SY5Y [1] was 9.69%; in the series with Erythrocyte [2], “Dose-dependent effect”; in the series with Erythrocyte [8], “Dose-dependent effect”; in the series with Erythrocyte [9], 32.3%; with Erythrocyte [10] it was 0.5%; with SH-SY5Y [17] it was 1.86%. Moreover, the results for the Activity entry in the series with Erythrocyte [18], with SH-SY5Y [20] and in the series on Erythrocyte [21] were “Dose-dependent effect”, “Non-Toxic” and 0.4%, respectively. The result in the series with SH-SY5Y [3], in the series on SH-SY5Y [4], in the series with SH-SY5Y [5], with SH-SY5Y [6], in the series with SH-SY5Y [7] and in the series with SH-SY5Y [12] was Active. In addition, the outcome in the series with SH-SY5Y [13], with SH-SY5Y [14], with SH-SY5Y [22] and in the series on SH-SY5Y [23] was Active. Also, the “fold change (FC)” value in series [11] is 100%; in series [16], 79.35%. In [15], the K was 20.56 h⁻¹. Further, in [19], the half-life is 0.03 h.
